According to ChEMBL document CHEMBL1157752, “Lessons learned from herbal medicinal products: the example of St. John's Wort (perpendicular)” (J Nat Prod, 2010):

How the values were obtained:
Rattus norvegicus [1] = assay: Antidepressant activity in rat assessed as immobility time at 20 mg/kg, po by forced swimming test (reference value: 158.7 +/- 8.9 sec); type: functional
How it was run: (§1)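 Rat forced swimming test (Porsolt): test substances given orally, and immobility time in seconds is recorded as mean ± SEM. Imipramine serves as the reference antidepressant.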

Rattus norvegicus [2] = assay: Antidepressant activity in rat assessed as immobility time at 20 mg/kg, po by forced swimming test (reference value: 150.3 +/- 11.1 sec); type: functional; how it was run: as §1
Rattus norvegicus [3] = assay: Antidepressant activity in rat assessed as immobility time at 20 mg/kg, po by forced swimming test (reference value: 138.6 +/- 12 sec); type: functional
Rattus norvegicus [4] = assay: Antidepressant activity in rat assessed as immobility time at 20 mg/kg, po by forced swimming test (reference value: 169.6 +/- 19 sec); type: functional; how it was run: as §1
Rattus norvegicus [5] = assay: Antidepressant activity in rat assessed as immobility time at 0.6 mg/kg, po by forced swimming test (reference value: 150.3 +/- 11.1 sec); type: functional
Rattus norvegicus [6] = assay: Antidepressant activity in rat assessed as immobility time at 1.3 mg/kg, po by forced swimming test (reference value: 150.3 +/- 11.1 sec); type: functional
How it was run: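 Rats received single compounds by mouth in a Porsolt forced swimming test. The read-out was immobility time in seconds, compared with a saline control, with imipramine 20 mg/kg po as the reference antidepressant. Values are mean ± SEM, n = 10 per group.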

Cytochrome P450 3A4 = Cytochrome P450 3A4 (Homo sapiens, UniProt P08684)
[7] = Permeability across basolateral to apical side in human Caco-2 cells; type: ADME, cell-based; conditions: read-out: permeability
How it was run: (§2)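 Caco-2 colon adenocarcinoma cells were grown as monolayers in Transwell chambers, and compound was dosed to the apical or the basolateral side. Transport was measured apical to basolateral (absorption) and basolateral to apical (efflux). The result is given as apparent permeability in cm/s.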

Rattus norvegicus [8] = assay: Antidepressant activity in rat assessed as immobility time at 0.5 mg/kg, po by forced swimming test (reference value: 158.7 +/- 8.9 sec); type: functional; how it was run: as §1
[9] = Plasma concentration in po dosed rat after 270 mins; type: ADME, organism-based
How it was run: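 Rats were fed the pure compound orally, and plasma concentration was followed over time, including the 270 min point. AUC was expressed relative to the compound given alone, set at 100%.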

D(3) dopamine receptor = D(3) dopamine receptor (Homo sapiens, UniProt P35462); assay: Binding affinity to dopamine D3 receptor
[10] = molecular target: T1, Corticotropin-releasing factor receptor 1 (Homo sapiens, UniProt P34998); assay: Inhibition of recombinant CRF1 receptor expressed in CHO cells assessed as inhibition of CRF-induced cAMP formation; type: functional, cell-based
T1 sequence (P34998 whole entry): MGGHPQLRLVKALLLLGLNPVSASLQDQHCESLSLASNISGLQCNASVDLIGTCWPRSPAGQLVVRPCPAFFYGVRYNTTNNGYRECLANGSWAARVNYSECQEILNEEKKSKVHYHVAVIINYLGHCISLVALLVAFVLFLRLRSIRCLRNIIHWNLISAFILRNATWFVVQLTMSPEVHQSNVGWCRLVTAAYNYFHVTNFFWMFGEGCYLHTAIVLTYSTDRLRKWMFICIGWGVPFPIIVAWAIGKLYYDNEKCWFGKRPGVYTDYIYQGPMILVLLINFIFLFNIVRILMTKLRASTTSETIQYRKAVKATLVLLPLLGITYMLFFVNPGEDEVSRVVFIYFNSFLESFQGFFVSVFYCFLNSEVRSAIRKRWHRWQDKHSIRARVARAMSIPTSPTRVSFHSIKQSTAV

Rattus norvegicus [11] = assay: Antidepressant activity in rat assessed as immobility time at […], po by forced swimming test (reference value: 158.7 +/- 8.9 sec); type: functional
Rattus norvegicus [12] = assay: Antidepressant activity in rat assessed as immobility time at 0.08 mg/kg, po by forced swimming test (reference value: 158.7 +/- 8.9 sec); type: functional; how it was run: as §1
Rattus norvegicus [13] = assay: Reduction in %5HT1A receptor mRNA expression in rat hippocampus at 0.2 mg/kg, po, qd for 8 weeks; type: functional; design: scale not given: the % may be the effect or the level left
Rattus norvegicus [14] = assay: Reduction in corticotropin-releasing hormone mRNA expression in rat hyphalamic paraventricular nucleus at 0.2 mg/kg, po, qd for 8 weeks; type: functional; design: scale not given: the % may be the effect or the level left
[15] = molecular target: T1, Corticotropin-releasing factor receptor 1; assay: Inhibition of CRF1 receptor
[16] = Permeability across apical to basolateral side in human Caco-2 cells; type: ADME, cell-based; conditions: read-out: permeability; how it was run: as §2
Rattus norvegicus [17] = assay: Antidepressant activity in rat assessed as immobility time at 0.6 mg/kg, po by forced swimming test (reference value: 169.6 +/- 19 sec); type: functional; how it was run: as §1
Rattus norvegicus [18] = assay: Antidepressant activity in rat assessed as immobility time at 2.6 mg/kg, po by forced swimming test (reference value: 169.6 +/- 19 sec); type: functional; how it was run: as §1
Rattus norvegicus [19] = assay: Antidepressant activity in rat assessed as immobility time at 5.2 mg/kg, po by forced swimming test (reference value: 169.6 +/- 19 sec); type: functional; how it was run: as §1
Rattus norvegicus [20] = assay: Antidepressant activity in rat assessed as immobility time at 7.6 mg/kg, po by forced swimming test (reference value: 169.6 +/- 19 sec); type: functional; how it was run: as §1
Rattus norvegicus [21] = assay: Antidepressant activity in rat assessed as immobility time at 1.3 mg/kg, po by forced swimming test (reference value: 169.6 +/- 19 sec); type: functional; how it was run: as §1
[22] = molecular target: Delta-type opioid receptor (Homo sapiens, UniProt P41143); assay: Binding affinity to delta opioid receptor
[23] = molecular target: T2, Alpha-2C adrenergic receptor (Homo sapiens, UniProt P18825); assay: Binding affinity to adrenergic alpha2c receptor
T2 sequence (P18825 whole entry): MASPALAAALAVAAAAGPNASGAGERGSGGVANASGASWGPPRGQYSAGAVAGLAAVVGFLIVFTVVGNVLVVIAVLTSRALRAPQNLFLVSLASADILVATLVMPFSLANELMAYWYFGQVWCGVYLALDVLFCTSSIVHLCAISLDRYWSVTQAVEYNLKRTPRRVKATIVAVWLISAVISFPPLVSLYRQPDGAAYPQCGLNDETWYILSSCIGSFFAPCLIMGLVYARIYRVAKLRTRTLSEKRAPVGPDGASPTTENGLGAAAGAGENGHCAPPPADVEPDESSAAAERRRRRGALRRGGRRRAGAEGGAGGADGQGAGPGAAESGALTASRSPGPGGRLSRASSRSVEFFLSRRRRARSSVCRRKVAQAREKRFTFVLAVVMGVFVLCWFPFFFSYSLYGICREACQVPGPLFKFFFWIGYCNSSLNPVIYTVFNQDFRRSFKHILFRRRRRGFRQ

D(4) dopamine receptor = molecular target: T3, D(4) dopamine receptor (Homo sapiens, UniProt P21917); assay: Binding affinity to dopamine D4 receptor
T3 sequence (P21917 whole entry): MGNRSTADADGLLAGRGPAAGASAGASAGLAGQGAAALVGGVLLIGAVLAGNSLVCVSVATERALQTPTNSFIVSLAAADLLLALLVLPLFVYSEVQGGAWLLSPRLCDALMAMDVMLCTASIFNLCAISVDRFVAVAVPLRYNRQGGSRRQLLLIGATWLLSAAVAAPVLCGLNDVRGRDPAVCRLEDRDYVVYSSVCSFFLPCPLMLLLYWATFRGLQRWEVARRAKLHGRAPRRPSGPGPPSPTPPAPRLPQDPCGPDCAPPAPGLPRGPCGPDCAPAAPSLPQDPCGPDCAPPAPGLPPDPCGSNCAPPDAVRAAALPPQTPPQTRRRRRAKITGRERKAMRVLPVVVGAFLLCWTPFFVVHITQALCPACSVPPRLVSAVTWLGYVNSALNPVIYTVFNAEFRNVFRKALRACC

Cytochrome P450 3A4, sequence (P08684 whole entry): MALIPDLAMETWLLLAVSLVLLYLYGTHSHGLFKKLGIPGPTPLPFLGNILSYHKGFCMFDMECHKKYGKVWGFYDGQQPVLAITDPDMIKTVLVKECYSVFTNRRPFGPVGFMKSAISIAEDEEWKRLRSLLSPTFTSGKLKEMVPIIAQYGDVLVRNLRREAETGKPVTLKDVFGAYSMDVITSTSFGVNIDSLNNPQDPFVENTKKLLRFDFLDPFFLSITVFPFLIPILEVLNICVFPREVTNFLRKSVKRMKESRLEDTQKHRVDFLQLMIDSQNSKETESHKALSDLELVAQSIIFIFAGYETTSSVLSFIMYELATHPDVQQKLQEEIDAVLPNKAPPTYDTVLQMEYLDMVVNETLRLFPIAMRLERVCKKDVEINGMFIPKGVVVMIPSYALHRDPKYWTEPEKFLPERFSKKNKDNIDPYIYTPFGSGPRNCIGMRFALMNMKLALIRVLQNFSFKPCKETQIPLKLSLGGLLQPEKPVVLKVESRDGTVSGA
Delta-type opioid receptor, sequence (P41143 whole entry): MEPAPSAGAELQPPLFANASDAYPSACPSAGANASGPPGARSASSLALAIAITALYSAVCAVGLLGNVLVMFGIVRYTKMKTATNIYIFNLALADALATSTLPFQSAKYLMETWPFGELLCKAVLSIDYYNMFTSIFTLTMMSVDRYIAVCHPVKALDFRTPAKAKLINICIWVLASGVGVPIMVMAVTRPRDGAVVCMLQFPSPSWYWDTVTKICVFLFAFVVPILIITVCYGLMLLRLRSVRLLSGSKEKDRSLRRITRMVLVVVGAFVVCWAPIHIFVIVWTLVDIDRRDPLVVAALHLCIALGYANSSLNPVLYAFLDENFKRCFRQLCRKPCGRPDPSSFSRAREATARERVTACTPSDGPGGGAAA
D(3) dopamine receptor, sequence (P35462 whole entry): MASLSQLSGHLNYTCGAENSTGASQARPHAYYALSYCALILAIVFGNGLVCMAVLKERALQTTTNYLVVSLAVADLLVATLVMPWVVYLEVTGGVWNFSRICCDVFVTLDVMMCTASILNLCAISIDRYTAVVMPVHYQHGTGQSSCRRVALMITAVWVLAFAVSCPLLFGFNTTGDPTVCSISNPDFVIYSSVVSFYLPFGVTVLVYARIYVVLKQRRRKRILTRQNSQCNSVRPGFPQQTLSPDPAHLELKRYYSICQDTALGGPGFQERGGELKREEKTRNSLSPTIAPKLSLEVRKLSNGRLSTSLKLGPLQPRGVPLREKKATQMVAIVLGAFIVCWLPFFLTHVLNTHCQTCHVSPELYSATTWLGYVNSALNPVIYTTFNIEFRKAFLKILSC

CN(C)CCCN1c2ccccc2CCc2ccccc21 [IMIPRAMINE]
Time (Rattus norvegicus [1]): 97.1 s
Time (Rattus norvegicus [2]): 86.1 s
Time (Rattus norvegicus [3]): 77.5 s
Time (Rattus norvegicus [4]): 95.4 s

C[C@@H]1O[C@@H](Oc2c(-c3ccc(O)c(O)c3)oc3cc(O)cc(O)c3c2=O)[C@H](O)[C@H](O)[C@H]1O [QUERCITRIN]
Time (Rattus norvegicus [5]): 149.9 s
Time (Rattus norvegicus [6]): 162.3 s

Cc1cc(O)c2c(=O)c3c(O)cc(O)c4c5c(O)cc(O)c6c(=O)c7c(O)cc(C)c8c1c2c(c34)c(c78)c65 [HYPERICIN]
IC50 (Cytochrome P450 3A4): 8700 nM
Papp B→A [7]: 12 ×10⁻⁶ cm/s
Time (Rattus norvegicus [8]): 147.8 s
concentration at 4.5 h [9]: 6 ng/mL
Ki (D(3) dopamine receptor): 34.5 nM
IC50 [10]: 300 nM
Time (Rattus norvegicus [11]): 110.2 s
Time (Rattus norvegicus [12]): 154.7 s
Activity (Rattus norvegicus [13]): 11%
Activity (Rattus norvegicus [14]): 16%
IC50 [15]: 300 nM
Papp A→B [16]: 0.25 ×10⁻⁶ cm/s

O=c1c(O[C@@H]2O[C@H](CO)[C@H](O)[C@H](O)[C@H]2O)c(-c2ccc(O)c(O)c2)oc2cc(O)cc(O)c12 [HYPEROSIDE]
Time (Rattus norvegicus [17]): 101.2 s
Time (Rattus norvegicus [18]): 133.7 s
Time (Rattus norvegicus [19]): 149.2 s
Time (Rattus norvegicus [20]): 158.8 s
Time (Rattus norvegicus [21]): 109.5 s

C[C@@H]1O[C@@H](O[C@H]2C(=O)c3c(O)cc(O)cc3O[C@@H]2c2ccc(O)c(O)c2)[C@H](O)[C@H](O)[C@H]1O [ASTILBIN]
Time (Rattus norvegicus [5]): 148.6 s
Time (Rattus norvegicus [6]): 163.7 s

O=c1cc(-c2ccc(O)c(-c3c(O)cc(O)c4c(=O)cc(-c5ccc(O)cc5)oc34)c2)oc2cc(O)cc(O)c12 [AMENTOFLAVONE]
Ki [22]: 36.5 nM

O=c1c(O[C@@H]2O[C@H](CO)[C@@H](O)[C@H](O)[C@H]2O)c(-c2ccc(O)c(O)c2)oc2cc(O)cc(O)c12 [ISOQUERCETIN]
Time (Rattus norvegicus [5]): 100.4 s

O=C(O)[C@H]1O[C@@H](Oc2c(-c3ccc(O)c(O)c3)oc3cc(O)cc(O)c3c2=O)[C@H](O)[C@@H](O)[C@@H]1O [MIQUELIANIN]
Ki [23]: 4060 nM

O=c1c(O)c(-c2ccc(O)c(O)c2)oc2cc(O)cc(O)c12 [QUERCETIN]
Ki (D(4) dopamine receptor): 7850 nM

O=c1c(-c2c(O)cc(O)c3c(=O)cc(-c4ccc(O)cc4)oc23)c(-c2ccc(O)cc2)oc2cc(O)cc(O)c12
IC50 (Cytochrome P450 3A4): 80 nM
